Laboratory results from publication PMC10937897 (Sexual Medicine, 2024).
Counter-ions that a name gives are not always drawn. Like-named read-outs stand apart in the source and are kept apart here. Marks after values point to notes of the source that are not given here.

How the values were obtained:
[1] = assay type: in vivo, human; settings: for AUC0-24 / Cmax / T1/2 / Cmin,ss / Cmax,ss: geometric mean (CV%); for Tmax: median (range); for C24: mean (SD)
Procedure, shortened: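 Males took 30 or 60 mg oral test compound once daily for 5 days, fasted, 10 per group. Blood (5 mL) was drawn predose and 0.25–24 h postdose on days 1 and 5, and predose on days 3 and 4. Serum (3500 rpm, 10 min, 4 °C; stored –70 °C) was assayed for parent and M1, M5, M12 by LC-MS/MS MRM, linear 0.5–1000 ng/mL. Parameters came from noncompartmental analysis, reported as geometric mean (CV%), Tmax median (range), C24 mean (SD).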

healthy Chinese males = assay: Safety and tolerability; assay type: in vivo, human
Procedure, shortened: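 Healthy Chinese males aged 22–45 y with BMI 19.0–24.0 kg/m2, 10 per group. They took 30 or 60 mg oral test compound tablets once daily for 5 days after an overnight fast, with standardized diets. Monitoring covered physical and ophthalmologic exams, vital signs, 12-lead ECG and labs (hematology, chemistry, coagulation, urinalysis), with a day-8 follow-up. The investigator graded AEs for severity and drug relationship, coded in MedDRA 20.0.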

CYP3A4 = CYP3A4 (Homo sapiens, UniProt P08684); assay: Preliminary in vitro metabolism study, CYP3A4; assay type: in vitro ADME; settings: preliminary previously unreported in vitro study
Chain of CYP3A4 (P08684 whole entry): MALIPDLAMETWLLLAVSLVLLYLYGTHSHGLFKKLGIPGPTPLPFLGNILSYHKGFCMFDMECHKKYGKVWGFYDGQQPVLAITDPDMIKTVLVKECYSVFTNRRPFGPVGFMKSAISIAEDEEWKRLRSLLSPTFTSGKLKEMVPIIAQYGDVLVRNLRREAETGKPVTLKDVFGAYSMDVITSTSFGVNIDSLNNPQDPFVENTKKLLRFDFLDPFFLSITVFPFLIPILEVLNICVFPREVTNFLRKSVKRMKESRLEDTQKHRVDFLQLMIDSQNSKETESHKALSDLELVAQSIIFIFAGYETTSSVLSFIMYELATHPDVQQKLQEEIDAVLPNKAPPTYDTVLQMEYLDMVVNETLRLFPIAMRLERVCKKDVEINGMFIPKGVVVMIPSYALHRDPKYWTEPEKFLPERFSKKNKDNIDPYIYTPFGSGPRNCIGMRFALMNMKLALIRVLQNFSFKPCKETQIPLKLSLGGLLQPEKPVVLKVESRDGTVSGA

CYP2C9 = CYP2C9 (Homo sapiens, UniProt P11712); assay: Preliminary in vitro metabolism study, CYP2C9; assay type: in vitro ADME; settings: preliminary previously unreported in vitro study
Chain of CYP2C9 (P11712 whole entry): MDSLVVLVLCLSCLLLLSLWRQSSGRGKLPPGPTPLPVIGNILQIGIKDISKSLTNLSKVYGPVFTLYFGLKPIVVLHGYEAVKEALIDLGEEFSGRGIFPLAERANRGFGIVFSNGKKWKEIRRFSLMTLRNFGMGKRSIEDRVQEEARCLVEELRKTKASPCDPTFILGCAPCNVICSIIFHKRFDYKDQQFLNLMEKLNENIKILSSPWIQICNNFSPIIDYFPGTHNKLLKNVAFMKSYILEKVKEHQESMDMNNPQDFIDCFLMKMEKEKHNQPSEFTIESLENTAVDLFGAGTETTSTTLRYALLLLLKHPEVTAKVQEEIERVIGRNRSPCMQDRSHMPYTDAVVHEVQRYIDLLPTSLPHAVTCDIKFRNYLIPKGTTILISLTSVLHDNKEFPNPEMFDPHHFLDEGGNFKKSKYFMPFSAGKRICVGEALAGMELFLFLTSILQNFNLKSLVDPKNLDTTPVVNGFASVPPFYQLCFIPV

PDE3 = settings: cited from earlier work
PDE6 = settings: cited from earlier work
PDE9 = settings: cited from earlier work
PDE11 = settings: cited from earlier work
[2] = 30 mg oral once daily, day 1, serum, n=10
[3] = 30 mg oral once daily, day 5, serum, n=9
[4] = 60 mg oral once daily, day 1, serum, n=10
[5] = 60 mg oral once daily, day 5, serum, n=10
[6] = 30 mg once daily 5 days, n=10, probably or possibly related to the study drug
[7] = 60 mg once daily 5 days, n=10, probably or possibly related to the study drug
[8] = 5-day once-daily doses at 30 and 60 mg

Q: For `CCCc1nn(C)c2c(=O)[nH]c(-c3cc(S(=O)(=O)N4C[C@@H](C)N[C@@H](C)C4)ccc3OCC)nc12` [Aildenafil, aildenafil citrate], which AUC0-24 [1, 2] is on record?
A: 313.78 (45.3) h·ng/mL

Q: And the Cmax [1, 2]?
A: 81.03 (45.3) ng/mL

Q: What about the T1/2 [1, 2] of the same compound?
A: 2.75 (21.2) h

Q: And the Tmax ([1]; 30 mg oral once daily, day 1, serum)?
A: 1.00 (0.50-2.00) h

Q: And the C24 ([1]; 30 mg oral once daily, day 5, serum concentration at 24 hours)?
A: 0.92 (148.0)^b ng/mL

Q: What about the AUC0-24 [1, 3] of the same compound?
A: 346.23 (51.8)^b h·ng/mL

Q: And the “Cmin,ss” value [1, 3]?
A: 1.05 (75.7)^b ng/mL

Q: What about the T1/2 [1, 3] of the same compound?
A: 3.61 (38.1)^b h

Q: What about the “Cmax,ss” value ([1]; 30 mg oral once daily, day 5, serum, n=10) of the same compound?
A: 84.61 (55.9) ng/mL

Q: What about the Tmax ([1]; 30 mg oral once daily, day 5, serum) of the same compound?
A: 0.75 (0.25-2.00) h

Q: And the C24 ([1]; 60 mg oral once daily, day 1, serum concentration at 24 hours)?
A: 1.71 (54.1) ng/mL

Q: And the AUC0-24 [1, 4]?
A: 963.18 (44.8) h·ng/mL

Q: What about the Cmax [1, 4] of the same compound?
A: 199.10 (37.8) ng/mL

Q: What about the T1/2 [1, 4] of the same compound?
A: 3.26 (19.7) h

Q: What about the Tmax ([1]; 60 mg oral once daily, day 1, serum) of the same compound?
A: 1.00 (0.50-2.00) h

Q: And the C24 ([1]; 60 mg oral once daily, day 5, serum concentration at 24 hours)?
A: 3.85 (66.8) ng/mL

Q: And the AUC0-24 [1, 5]?
A: 1683.67 (45.1) h·ng/mL

Q: And the “Cmax,ss” value [1, 5]?
A: 319.71 (23.8) ng/mL

Q: What about the “Cmin,ss” value [1, 5] of the same compound?
A: 3.61 (61.3) ng/mL

Q: And the T1/2 [1, 5]?
A: 3.38 (24.2) h

Q: What about the Tmax ([1]; 60 mg oral once daily, day 5, serum) of the same compound?
A: 0.88 (0.50-3.00) h

Q: What about the “amount in the blood at 24 hours relative to Cmax” value ([1]; after the first dose, 30 or 60 mg) of the same compound?
A: less than 1/20

Q: And the “Blood glucose: elevated: Cases, No.” value (healthy Chinese males; 30 mg once daily 5 days, n=10)?
A: 0 No.

Q: What about the “Blood glucose: elevated: Participants, No. (%)” value (healthy Chinese males; 30 mg once daily 5 days, n=10) of the same compound?
A: 0 (0) No. (%)

Q: And the “Fatigue: Cases, No.” value (healthy Chinese males; 30 mg once daily 5 days, n=10)?
A: 0 No.

Q: What about the “Fatigue: Participants, No. (%)” value (healthy Chinese males; 30 mg once daily 5 days, n=10) of the same compound?
A: 0 (0) No. (%)

Q: What about the “Head discomfort: Cases, No.” value (healthy Chinese males; 30 mg once daily 5 days, n=10) of the same compound?
A: 0 No.

Q: What about the “Head discomfort: Participants, No. (%)” value (healthy Chinese males; 30 mg once daily 5 days, n=10) of the same compound?
A: 0 (0) No. (%)

Q: What about the “Lymphocyte count: decreased: Cases, No.” value (healthy Chinese males; 30 mg once daily 5 days, n=10) of the same compound?
A: 0 No.

Q: And the “Lymphocyte count: decreased: Participants, No. (%)” value (healthy Chinese males; 30 mg once daily 5 days, n=10)?
A: 0 (0) No. (%)

Q: And the “Lymphocyte percentage: decreased: Cases, No.” value (healthy Chinese males; 30 mg once daily 5 days, n=10)?
A: 0 No.

Q: And the “Lymphocyte percentage: decreased: Participants, No. (%)” value (healthy Chinese males; 30 mg once daily 5 days, n=10)?
A: 0 (0) No. (%)

Q: And the “Myalgia: Cases, No.” value (healthy Chinese males; 30 mg once daily 5 days, n=10)?
A: 0 No.

Q: And the “Myalgia: Participants, No. (%)” value (healthy Chinese males; 30 mg once daily 5 days, n=10)?
A: 0 (0) No. (%)

Q: And the “Chest discomfort: Cases, No.” value (healthy Chinese males; [6])?
A: 1^a No.

Q: And the “Chest discomfort: Participants, No. (%)” value (healthy Chinese males; [6])?
A: 1 (10.0)^a No. (%)

Q: What about the “Vomiting: Cases, No.” value (healthy Chinese males; [6]) of the same compound?
A: 1^a No.

Q: What about the “Vomiting: Participants, No. (%)” value (healthy Chinese males; [6]) of the same compound?
A: 1 (10.0)^a No. (%)

Q: What about the “Chest discomfort: Cases, No.” value (healthy Chinese males; 60 mg once daily 5 days, n=10) of the same compound?
A: 0 No.

Q: And the “Chest discomfort: Participants, No. (%)” value (healthy Chinese males; 60 mg once daily 5 days, n=10)?
A: 0 (0) No. (%)

Q: And the “Influenza-like illness: Cases, No.” value (healthy Chinese males; 60 mg once daily 5 days, n=10)?
A: 1 No.

Q: What about the “Influenza-like illness: Participants, No. (%)” value (healthy Chinese males; 60 mg once daily 5 days, n=10) of the same compound?
A: 1 (10.0) No. (%)

Q: And the “Vomiting: Cases, No.” value (healthy Chinese males; 60 mg once daily 5 days, n=10)?
A: 0 No.

Q: What about the “Vomiting: Participants, No. (%)” value (healthy Chinese males; 60 mg once daily 5 days, n=10) of the same compound?
A: 0 (0) No. (%)

Q: And the “Blood glucose: elevated: Cases, No.” value (healthy Chinese males; [7])?
A: 1^a No.

Q: What about the “Blood glucose: elevated: Participants, No. (%)” value (healthy Chinese males; [7]) of the same compound?
A: 1 (10.0)^a No. (%)

Q: What about the “Fatigue: Cases, No.” value (healthy Chinese males; [7]) of the same compound?
A: 2^a No.

Q: And the “Head discomfort: Cases, No.” value (healthy Chinese males; [7])?
A: 1^a No.

Q: And the “Head discomfort: Participants, No. (%)” value (healthy Chinese males; [7])?
A: 1 (10.0)^a No. (%)

Q: And the “Lymphocyte count: decreased: Cases, No.” value (healthy Chinese males; [7])?
A: 1^a No.

Q: And the “Lymphocyte count: decreased: Participants, No. (%)” value (healthy Chinese males; [7])?
A: 1 (10.0)^a No. (%)

Q: What about the “Lymphocyte percentage: decreased: Cases, No.” value (healthy Chinese males; [7]) of the same compound?
A: 1^a No.

Q: What about the “Lymphocyte percentage: decreased: Participants, No. (%)” value (healthy Chinese males; [7]) of the same compound?
A: 1 (10.0)^a No. (%)

Q: What about the “fatalities or serious AEs” value (healthy Chinese males; [8]) of the same compound?
A: no fatalities or serious AEs

Q: And the “impact on heart rate, blood pressure, or visual function” value (healthy Chinese males; [8])?
A: no clinically significant impact

Q: And the “severity of observed AEs” value (healthy Chinese males; [8])?
A: mild to moderate

Q: What about the “instances of AEs assessed by the investigator to be linked to the study drug” value (healthy Chinese males; both dose groups, 20 participants) of the same compound?
A: 26

Q: And the “creatine kinase compared with baseline” value (healthy Chinese males; day 4)?
A: failed to reveal any noteworthy deviations

Q: And the “involvement of CYP3A4 in the metabolism” value (CYP3A4)?
A: involvement

Q: What about the “involvement of CYP2C9 in the metabolism” value (CYP2C9) of the same compound?
A: involvement

Q: What about the “inhibition ratio relative to similar products” value (PDE3) of the same compound?
A: 0.75

Q: And the “inhibition ratio relative to similar products” value (PDE6)?
A: 0.30

Q: What about the “inhibition ratio relative to similar products” value (PDE9) of the same compound?
A: 0.06

Q: And the “inhibition ratio relative to similar products” value (PDE11)?
A: 0.49
